In the library only some 3.2% were active in any assay of this set; here they are far more common.
TRPML3 ag – human mucolipin-3 channel agonism. HEK293 TRPML3-YFP, Fluo-8 calcium fluorescence; 100% = the carbachol control signal. activation, % at 3 µM. 0.29% of 220,000 active. AID 1448;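 active = activation above its plate's cutoff, the mean activation of the plate's test wells plus 3 SD, cut at about 12% in these data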
Target sequence (Q8TDD5 whole entry, looked up): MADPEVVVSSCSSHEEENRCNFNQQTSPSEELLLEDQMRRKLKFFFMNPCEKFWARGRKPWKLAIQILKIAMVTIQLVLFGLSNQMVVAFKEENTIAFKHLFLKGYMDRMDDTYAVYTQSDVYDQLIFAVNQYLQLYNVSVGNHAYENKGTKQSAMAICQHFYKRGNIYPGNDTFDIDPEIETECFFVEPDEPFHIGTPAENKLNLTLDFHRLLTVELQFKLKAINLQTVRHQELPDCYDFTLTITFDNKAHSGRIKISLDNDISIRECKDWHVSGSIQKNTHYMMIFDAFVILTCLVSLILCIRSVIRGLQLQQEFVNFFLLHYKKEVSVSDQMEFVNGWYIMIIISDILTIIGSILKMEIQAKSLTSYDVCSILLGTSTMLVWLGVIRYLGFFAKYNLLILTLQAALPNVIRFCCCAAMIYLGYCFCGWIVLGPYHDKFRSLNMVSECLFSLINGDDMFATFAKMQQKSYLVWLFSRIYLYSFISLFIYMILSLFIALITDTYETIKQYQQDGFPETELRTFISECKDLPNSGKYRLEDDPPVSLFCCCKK
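Material: TRPML3-YFP stable HEK293 cells | Dosing: One concentration, 3 µM nominal, 0.3% DMSO | Timing: 125 s total fluorescence read per well | Technique: Fluo-8 calcium dye fluorescence, ex 470-495, em 515-575 nm | Measure: Percent activation from peak-to-basal fluorescence ratio, scaled between DMSO and carbachol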
OX1R antag-1 – blocks the human orexin 1 receptor. O43613. OX1R-expressing cells, FRET antagonist read-out. AID 485270. 1.8% of 330,000 active. inhibition, % at 6.6 µM; in the data active = inhibition mostly above about 38%, no sharp cut-off; inactive = mostly below about 40%
zfTRPN1 agonist – agonists of zebrafish TRPN1 channel; HEK293 zebrafish TRPN1-YFP, Fluo-8 calcium fluorescence; 100% = response to 87 µM carbachol; activation, % at 3 µM; 0.18% of 220,000 active; AID 1424;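 active = activation above its plate's cutoff, the mean activation of test wells on that plate plus 3 SD, cut at about 19% in these data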
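Control set: carbachol 87 µM as high control, DMSO as low control; system: HEK293 stable line with zebrafish TRPN1-YFP; read-out: % activation versus carbachol response; detection: intracellular calcium fluorescence with Fluo-8; doses: single test compound dose, 3 µM nominal, 0.3% DMSO; schedule: dye 1 h 37 °C plus 30 min RT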
CHO parental Ca – counter-screen: ATP calcium response change in parental CHO cells | parental CHO-K1, ATP-induced calcium, Fluo-8 fluorescence | inhibition, % at 5.6 µM | 0.63% of 330,000 active | AID 463079;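 active = inhibition above that plate's mean sample inhibition plus 3 SD, cut at about 26% in these data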
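Material – parental CHO cells · Reagent – ATP stimulus · Compound – single nominal dose of 5.6 µM per compound · Detection – Fluo-8 fluorescence · Read-out basis – percent inhibition of calcium signal · Controls – ATP-challenged DMSO wells low, unchallenged DMSO wells high · Repeats – no replicates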
OX1R antag-2 – blocks the human orexin 1 receptor. CHO/OX1R cells, Fluo-8 calcium fluorescence, orexin A. inhibition, % at 5 µM. 0.43% of 330,000 active. AID 434989;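 active = inhibition above its plate's threshold, mean inhibition of all tested compounds on the plate plus 3 SD, cut at about 37% in these data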
GPR7 antagonist – antagonists of human GPR7 (neuropeptides B/W receptor 1). P48145. GPR7-expressing cells, fluorescence antagonist assay. inhibition, % at 4.4 µM. 1.1% of 290,000 active. AID 1861; in the data active = inhibition above about 16%, passing the limit was not always enough;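 also: cells stimulated with the agonist NPW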
OX1R HTRF confirm – OX1R (human) antagonism, HTRF confirmed; inhibition, % at 6.6 µM; 49% of 1,800 active; shares compounds with OX1R antag-1; OX1R-expressing cells, HTRF antagonist assay; AID 492964; in the data active = inhibition above about 55%;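 also: CHO cells expressing OX1R stimulated with orexin A at about EC80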
CHO-K1 HTRF cnt – counter-screen: parental CHO-K1 HTRF response; parental CHO-K1 cells, HTRF counterscreen; 48% of 1,800 active; shares compounds with OX1R antag-1; inhibition, % at 6.6 µM; in the data active = inhibition above about 17%
Large screens that a line does not name were inactive (follow-up assays come after a bar, where shown).

Cc1cccc(NC(=O)C2CCCN(S(=O)(=O)c3cccc4nsnc34)C2)n1 (stereo unspecified)	OX1R antag-1 84 | OX1R HTRF confirm inactive | CHO-K1 HTRF cnt 18
Cc1cc(C)c(NC(=O)COC(=O)c2ccc([N+](=O)[O-])s2)c(C)c1	none
Cc1ccc(S(=O)(=O)NCC(=O)N2CCOCCOCCOCC2)cc1	none (no result: TRPML3 ag, zfTRPN1 agonist)
CC(C(=O)NC1CCCc2ccccc21)N1C(=O)C2CCCCC2C1=O (stereo unspecified)	none (no result: TRPML3 ag, zfTRPN1 agonist, GPR7 antagonist)
CC(=O)Nc1ccc(NC(=O)C(C)OC(=O)C(C)SCC(=O)Nc2ccc(C)cc2)cc1 (stereo unspecified)	OX1R antag-1 82 (no result: TRPML3 ag, zfTRPN1 agonist, GPR7 antagonist) | OX1R HTRF confirm 75 | CHO-K1 HTRF cnt inactive
Cc1ccc(NC(=O)COc2ccccc2)cc1S(=O)(=O)N1CCCCCC1	OX1R antag-1 98 (no result: TRPML3 ag, zfTRPN1 agonist, GPR7 antagonist) | OX1R HTRF confirm inactive | CHO-K1 HTRF cnt inactive
O=C(Nc1ccc(Cl)c(-c2nc3ccccc3[nH]2)c1)c1ccc2c(c1)OCO2	OX1R antag-1 82 | OX1R HTRF confirm 84 | CHO-K1 HTRF cnt inactive
Cc1cccc(NC(=O)C2CCN(S(=O)(=O)c3cccc4nsnc34)CC2)c1	none
NC(=O)c1cc([N+](=O)[O-])ccc1NCc1ccc(N)cc1	none (no result: TRPML3 ag, zfTRPN1 agonist, GPR7 antagonist)
CCCn1cc(SCC(=O)Nc2nnc(C)s2)c2ccccc21	none
COc1ccc(NC(=O)Cc2coc3ccc4ccccc4c23)cc1S(=O)(=O)N1CCOCC1	none
O=C(c1ccc(C(F)(F)F)cc1)C1CCCN(Cc2cccn2-c2ncccn2)C1 (stereo unspecified)	none
Cc1cc(-c2ccccc2)oc(=O)c1NC(=O)c1ccccc1	none
CN(C)C(=O)CSc1cnc2ccccc2n1	none
CN(CC(=O)NC1CCCCC1)S(=O)(=O)c1cccc2nsnc12	OX1R antag-1 95 | OX1R HTRF confirm 56 | CHO-K1 HTRF cnt 37
CN(CC(=O)NCCN1CCCCCC1)S(=O)(=O)c1cccc2nsnc12	OX1R antag-1 80 | OX1R HTRF confirm inactive | CHO-K1 HTRF cnt 42
N#CCCn1c(O)c(N=NC(=O)CNC(=O)c2cccs2)c2ccccc21	OX1R antag-1 93 | OX1R HTRF confirm inactive | CHO-K1 HTRF cnt 50
CCN1CCCC1CNC(=O)C1CCCN(S(=O)(=O)c2cccc3nsnc23)C1 (stereo unspecified)	OX1R antag-1 118 | OX1R HTRF confirm inactive | CHO-K1 HTRF cnt 62
O=C1C=C(c2cccc3c2oc2ccccc23)CCC1	OX1R antag-1 81 (no result: TRPML3 ag, zfTRPN1 agonist, GPR7 antagonist) | OX1R HTRF confirm 60 | CHO-K1 HTRF cnt inactive
Cc1cccc(NC(=O)C2CCN(S(=O)(=O)c3cccc4nsnc34)CC2)n1	none
COc1ccc(S(=O)(=O)NCc2cccnc2)cc1C(=O)Nc1ccccc1	none (no result: TRPML3 ag, zfTRPN1 agonist)
CC1(C)N([O-])C2=C(c3ccccc3C2=O)[N+](=O)C1(C)C	OX1R antag-1 169 | OX1R HTRF confirm 56 | CHO-K1 HTRF cnt 66
O=C(CSc1nnc2ccccn12)NNC(=O)c1ccc([N+](=O)[O-])cc1	OX1R antag-1 97 | OX1R HTRF confirm inactive | CHO-K1 HTRF cnt 36
CN1CCN(Cc2c(O)ccc3cc(-c4ccccn4)c(=O)oc23)CC1	OX1R antag-1 81 | OX1R HTRF confirm inactive | CHO-K1 HTRF cnt 33
CCOc1ccc(S(=O)(=O)N(CC)CC(=O)NC2CCS(=O)(=O)C2)cc1 (stereo unspecified)	none (no result: TRPML3 ag, zfTRPN1 agonist, GPR7 antagonist)
Cc1ccc(-c2cc(C(=O)N3CCCc4ccccc43)c3ccccc3n2)cc1	none
COc1ccccc1CNC(=O)C1CCN(S(=O)(=O)c2ccc3nc4c(c(C(=O)O)c3c2)CCCC4)CC1	none (no result: TRPML3 ag, zfTRPN1 agonist)
COc1ccc(C(=O)Oc2cccc(Nc3ncnc4ccccc34)c2)cc1OC	OX1R antag-1 84 | OX1R HTRF confirm inactive | CHO-K1 HTRF cnt inactive
Cc1ccc(C(=O)Nn2cnnc2)cc1S(=O)(=O)N1CCOCC1	OX1R antag-1 86 | OX1R HTRF confirm inactive | CHO-K1 HTRF cnt inactive
N#CC1=C(N)Oc2cc(O)ccc2C1c1ccncc1 (stereo unspecified)	OX1R antag-1 111 | OX1R HTRF confirm inactive | CHO-K1 HTRF cnt inactive
Cc1ccc(C(=O)Nc2ncccc2O)o1	none (no result: TRPML3 ag, zfTRPN1 agonist, GPR7 antagonist)
O=C(O)c1ccc(S(=O)(=O)NCC2CCCCC2)cc1	none (no result: TRPML3 ag, OX1R antag-1, zfTRPN1 agonist, CHO parental Ca, OX1R antag-2)
Cc1ccc(N2CCN(S(=O)(=O)c3ccc(-n4cnnn4)cc3)CC2)c(C)c1	none (no result: TRPML3 ag, zfTRPN1 agonist)

Screens deposited in PubChem BioAssay by The Scripps Research Institute Molecular Screening Center.
